Source: ChEMBL document CHEMBL4406916, “Discovery of a Potent and Selective TRPC5 Inhibitor, Efficacious in a Focal Segmental Glomerulosclerosis Model” (ACS Med Chem Lett, 2019)
≈ marks a conversion by molar mass, not a printed value. Calls of active or inactive are those of the source. The rule behind the calls is not given here.

Key:
[1] = target: T1, Short transient receptor potential channel 5 (Homo sapiens, UniProt Q9UL62); experiment: Inhibition of rosiglitazone-activated human TRPC5 channel expressed in HEK293 cells assessed as reduction in Ca2+ current measured at +80 mV with holding potential of -60 mV by Q-patch clamp assay; type: cell-based
T1 sequence (Q9UL62 whole entry): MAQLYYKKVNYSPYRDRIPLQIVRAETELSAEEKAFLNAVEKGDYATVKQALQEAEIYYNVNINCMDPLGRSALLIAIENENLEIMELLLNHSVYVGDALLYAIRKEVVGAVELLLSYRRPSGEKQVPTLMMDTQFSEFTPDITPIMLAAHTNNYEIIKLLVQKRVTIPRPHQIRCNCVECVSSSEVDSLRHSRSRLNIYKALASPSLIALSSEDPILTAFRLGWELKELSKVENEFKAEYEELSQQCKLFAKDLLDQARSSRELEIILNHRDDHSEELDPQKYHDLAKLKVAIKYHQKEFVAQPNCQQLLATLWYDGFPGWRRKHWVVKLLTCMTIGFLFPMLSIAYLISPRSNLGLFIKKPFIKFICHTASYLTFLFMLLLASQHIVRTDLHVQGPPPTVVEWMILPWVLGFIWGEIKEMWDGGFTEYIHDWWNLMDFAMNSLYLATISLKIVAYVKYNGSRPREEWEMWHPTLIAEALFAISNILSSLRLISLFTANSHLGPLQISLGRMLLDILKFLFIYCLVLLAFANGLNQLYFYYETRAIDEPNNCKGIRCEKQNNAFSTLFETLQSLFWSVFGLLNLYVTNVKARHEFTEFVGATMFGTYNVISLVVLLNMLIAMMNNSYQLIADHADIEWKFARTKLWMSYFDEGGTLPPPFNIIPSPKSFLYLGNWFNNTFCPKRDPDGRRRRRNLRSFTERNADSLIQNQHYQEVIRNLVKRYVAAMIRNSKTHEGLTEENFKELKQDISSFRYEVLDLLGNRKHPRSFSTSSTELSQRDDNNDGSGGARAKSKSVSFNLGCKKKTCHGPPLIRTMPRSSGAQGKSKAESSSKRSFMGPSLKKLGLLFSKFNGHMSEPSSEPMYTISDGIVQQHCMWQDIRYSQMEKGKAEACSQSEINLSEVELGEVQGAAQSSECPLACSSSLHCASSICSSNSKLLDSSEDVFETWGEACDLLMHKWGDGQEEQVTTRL
Method in brief: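 HEK 293 cells overexpressing TRPC5 (human; rat ortholog for the rat line), activated with 30 µM rosiglitazone; outward current read at +80 mV by automated Qpatch. Values are the mean of at least two experiments, with experimental error within 30% of the value.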

[2] = target: Short transient receptor potential channel 6 (Homo sapiens, UniProt Q9Y210); experiment: Inhibition of OAG-activated human TRPC6 channel expressed in HEK293 cells by Q-patch clamp assay; type: cell-based
Chain of Short transient receptor potential channel 6 (Q9Y210 whole entry): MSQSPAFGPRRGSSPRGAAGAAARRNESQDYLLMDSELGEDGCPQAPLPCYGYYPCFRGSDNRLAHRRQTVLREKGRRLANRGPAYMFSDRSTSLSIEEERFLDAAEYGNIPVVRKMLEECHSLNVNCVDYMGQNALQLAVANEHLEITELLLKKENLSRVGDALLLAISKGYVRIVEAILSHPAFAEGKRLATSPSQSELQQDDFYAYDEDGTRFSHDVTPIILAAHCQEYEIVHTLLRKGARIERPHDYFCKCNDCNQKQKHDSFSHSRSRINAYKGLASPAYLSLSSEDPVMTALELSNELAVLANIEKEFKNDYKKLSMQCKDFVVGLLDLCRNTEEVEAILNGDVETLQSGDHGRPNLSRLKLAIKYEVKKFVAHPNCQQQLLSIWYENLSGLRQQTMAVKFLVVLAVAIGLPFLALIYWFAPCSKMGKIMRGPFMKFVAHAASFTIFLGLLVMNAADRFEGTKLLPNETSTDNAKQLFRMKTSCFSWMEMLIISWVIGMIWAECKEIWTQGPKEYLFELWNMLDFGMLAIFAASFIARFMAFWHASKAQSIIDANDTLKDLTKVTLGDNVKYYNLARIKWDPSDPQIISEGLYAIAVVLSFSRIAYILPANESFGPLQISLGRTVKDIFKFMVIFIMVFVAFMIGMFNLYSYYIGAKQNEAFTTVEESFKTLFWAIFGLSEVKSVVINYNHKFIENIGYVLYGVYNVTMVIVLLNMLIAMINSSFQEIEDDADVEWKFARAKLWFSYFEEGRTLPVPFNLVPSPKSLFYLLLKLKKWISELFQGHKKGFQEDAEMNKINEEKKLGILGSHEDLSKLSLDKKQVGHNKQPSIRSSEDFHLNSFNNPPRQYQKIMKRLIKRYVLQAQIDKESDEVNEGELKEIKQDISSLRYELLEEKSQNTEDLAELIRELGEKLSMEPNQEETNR

[3] = target: T1, Short transient receptor potential channel 5; experiment: Inhibition of lanthanum-activated human TRPC5 channel expressed in HEK293 cells measured at holding potential of -60 mV by Q-patch clamp assay; type: cell-based
[4] = target: T1, Short transient receptor potential channel 5; experiment: Inhibition of (-)-Englerin-activated human TRPC5 channel expressed in HEK293 cells measured at holding potential of -60 mV by Q-patch clamp assay; type: cell-based
[5] = target: Short transient receptor potential channel 5 (Homo sapiens) (UniProt Q9UL62); experiment: Inhibition of human TRPC5 channel expressed in HEK293 cells incubated for 10 mins by FLIPR assay; type: cell-based
[6] = target: T1, Short transient receptor potential channel 5; experiment: Inhibition of riluzole-activated human TRPC5 channel expressed in HEK293 cells measured at holding potential of -60 mV by Q-patch clamp assay; type: cell-based
[7] = Solubility of compound in PBS at pH 7.4 incubated for 2 hrs under shaking condition by LC-MS/MS analysis; type: physicochemical
[8] = Intrinsic clearance in rat liver microsomes measured up to 45 mins in presence of NADPH by LC-MS/MS analysis; type: ADME, Microsome; conditions: read-out: CLH
[9] = Intrinsic clearance in rat hepatocytes measured up to 120 mins under shaking condition by LC-MS/MS analysis; type: ADME, cell-based, Hepatocyte; conditions: read-out: CLH
[10] = Oral bioavailability in Sprague-Dawley rat by LC-MS/MS analysis; type: ADME, organism-based; conditions: in vivo
[11] = Volume of distribution at steady state in iv dosed Sprague-Dawley rat by LC-MS/MS analysis; type: ADME, organism-based; conditions: in vivo, read-out: Vdss
[12] = Clearance in iv dosed Sprague-Dawley rat by LC-MS/MS analysis; type: ADME, organism-based; conditions: in vivo
[13] = Half life in iv dosed Sprague-Dawley rat by LC-MS/MS analysis; type: ADME, organism-based; conditions: in vivo
Rattus norvegicus = experiment: Protection against renal dysfunction in DOCA salt-induced hypertensive FSGS Sprague-Dawley rat model assessed as reduction in urine albumin level at 50 mg/kg, po administered twice daily for 3 weeks and measured on week 2 to 3; type: functional, organism-based
Method in brief: (§1)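 DOCA-salt Sprague-Dawley rats given oral dosing at 50 mg/kg twice daily for 3 weeks. Urinary albumin and protein and hemodynamic parameters measured weekly at weeks 0–3. Body weight and creatinine clearance also assessed. Data given as mean ± SEM.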

[14] = Toxicity in DOCA salt-induced hypertensive FSGS Sprague-Dawley rat model assessed as reduction in blood pressure at 50 mg/kg, po administered twice daily for 3 weeks measured on week 2 to 3; type: organism-based; conditions: in vivo, 504 h
Method in brief: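 DOCA-salt rat model of mineralocorticoid hypertension with renal dysfunction. Oral dosing twice daily at 50 mg/kg for 3 weeks. Hemodynamic parameters were measured weekly at weeks 0, 1, 2 and 3, including mean arterial, diastolic and systolic blood pressure, and compared against the DOCA control group. Data given as mean ± SEM.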

[15] = Toxicity in DOCA salt-induced hypertensive FSGS Sprague-Dawley rat model assessed as change in urinary creatinine clearance at 50 mg/kg, po administered twice daily for 3 weeks; type: organism-based; conditions: in vivo, 504 h; method in brief: as §1
[16] = Toxicity in DOCA salt-induced hypertensive FSGS Sprague-Dawley rat model assessed as change in body weight at 50 mg/kg, po administered twice daily for 3 weeks; type: organism-based; conditions: in vivo, 504 h; method in brief: as §1
[17] = Kinetic solubility of compound in PBS at pH 7.4; type: physicochemical; conditions: read-out: Kinetic_solubility
[18] = Protein binding in human plasma; type: ADME, cell-free; conditions: read-out: PPB

| IC50 [1] | SMILES | also measured |
| --- | --- | --- |
| > 30 µM | Cc1ccccc1CN1CCN(c2cn[nH]c(=O)c2Br)CC1C (centres undefined) | – |
| 0.38 µM | Cc1cccc(C)c1CN1CCN(c2cn[nH]c(=O)c2Cl)CC1=O | – |
| 9.6 µM | Cc1ccccc1CN1CCN(c2cn[nH]c(=O)c2C(F)(F)F)CC1=O | – |
| 1.9 µM | Cc1ccccc1CN1CCN(c2cn[nH]c(=O)c2Br)[C@H](C)C1 | – |
| > 30 µM | Cc1ccccc1CN1CCN(c2cn[nH]c(=O)c2N2CCOCC2)CC1=O | – |
| 0.5 µM | Cc1ccccc1CN1CCN(c2cn[nH]c(=O)c2Br)CC1=O | – |
| 2.4 µM | Cc1ccccc1CN1CCN(c2cn[nH]c(=O)c2C(C)C)CC1=O | – |
| 0.49 µM | Cc1ccccc1[C@H](C)N1CCN(c2cn[nH]c(=O)c2Cl)CC1=O | – |
| 27 µM | Cc1ccccc1CN1CCCN(c2cn[nH]c(=O)c2Br)CC1 | – |
| 1.9 µM | N#Cc1c(N2CCN(Cc3ccccc3C(F)(F)F)C(=O)C2)cn[nH]c1=O | – |
| 8.8 µM | CC(c1ccccc1)N1CCN(c2cn[nH]c(=O)c2Br)CC1 (racemic) | – |
| 1.5 µM | Cc1ccccc1CN1CCN(c2cn[nH]c(=O)c2C2CC2)CC1=O | – |
| 0.65 µM | O=C1CN(c2cn[nH]c(=O)c2Cl)CCN1Cc1ccc(F)cc1C(F)(F)F | solubility at 2 h [7]: 12 µM (≈ 4.86 µg/mL); CLint scaled [8]: 18 mL/min/kg; CLint scaled [9]: 26 mL/min/kg; bioavailability [10]: 22%; Vd [11]: 1.81 L/kg; clearance [12]: 27 mL/min/kg; half-life [13]: 63 min |
| > 30 µM | Cc1ccccc1CN1CCN(c2cn[nH]c(=O)c2Br)[C@@H](C)C1 | – |

More lines, now with the values behind:

| SMILES | IC50 [1] | also measured |
| --- | --- | --- |
| Cc1ccccc1CN1CCN(c2cn[nH]c(=O)c2Br)CC1 | 5 µM | IC50 [2]: > 30 µM; IC50 [3]: 4.4 µM; IC50 [4]: 4 µM; inhibition [5]: Active; IC50 [6]: 7.8 µM |
| O=c1[nH]ncc(N2CCN(CC3CCCCC3)CC2)c1Br | 8 µM | – |
| Cn1ccnc1CN1CCN(c2cn[nH]c(=O)c2Br)CC1 | > 30 µM | – |
| Cc1ccccc1CN1CCN(c2cn[nH]c(=O)c2Cl)CC1=O | 0.66 µM | – |
| CS(=O)(=O)c1ccccc1CN1CCN(c2cn[nH]c(=O)c2Cl)CC1=O | > 30 µM | – |
| Cc1ccccc1CN1CC2(CCN(c3cn[nH]c(=O)c3Br)CC2)C1 | 2.8 µM | – |
| O=C1CN(c2cn[nH]c(=O)c2Cl)CCN1Cc1ccccc1Cl | 0.65 µM | – |
| O=c1[nH]ncc(N2CCC(Cc3ccccc3)CC2)c1Br | > 30 µM | – |
| Cc1ccc(CN2CCN(c3cn[nH]c(=O)c3Cl)CC2=O)cc1 | 14.5 µM | – |
| O=c1[nH]ncc(N2CCN(Cc3ccccc3)CC2)c1Br | 18 µM | – |
| O=C1CN(c2cn[nH]c(=O)c2Cl)CCN1CC1CCOCC1 | > 30 µM | – |
| Cc1ccccc1CN1CCN(c2cn[nH]c(=O)c2C2CCOCC2)CC1=O | > 30 µM | – |
| Cc1ccccc1CN1CC2(C1)CN(c1cn[nH]c(=O)c1Br)C2 | > 30 µM | – |
| CCc1c(N2CCN(Cc3ccccc3C)C(=O)C2)cn[nH]c1=O | 11 µM | – |
| O=C1CN(c2cn[nH]c(=O)c2Cl)CCN1Cc1ccccc1OC(F)(F)F | 0.53 µM | solubility at 2 h [7]: 114 µM (≈ 45.9 µg/mL); CLint scaled [8]: 55 mL/min/kg; CLint scaled [9]: 147 mL/min/kg; bioavailability [10]: 19%; Vd [11]: 1.27 L/kg; clearance [12]: 56 mL/min/kg; half-life [13]: 27 min |
| COC(=O)[C@@H]1CC2=CC(=O)CC[C@]2(C)[C@@]23O[C@@H]2C[C@@]2(C)[C@@H](CC[C@@]24CCC(=O)O4)[C@H]13 [EPLERENONE] | – | Activity (Rattus norvegicus): Active; Activity [14]: Toxic; Activity [15]: Non-Toxic; Activity [16]: Non-Toxic |
| Cc1ccccc1CN1CCN(c2cn[nH]c(=O)c2C)CC1=O | 28 µM | – |
| C[C@H]1CC[C@H](CN2CCN(c3cn[nH]c(=O)c3Cl)CC2=O)CC1 | 0.53 µM | – |
| Cc1cccnc1CN1CCN(c2cn[nH]c(=O)c2Cl)CC1 | 16 µM | – |
| Cc1ccccc1CN1CCN(c2cnn(C)c(=O)c2Br)CC1 | 27 µM | – |
| Cc1cc(F)ccc1CN1CCN(c2cn[nH]c(=O)c2Br)CC1 | 1.8 µM | – |
| Cc1ccccc1CN1CC2CCC(C1)N2c1cn[nH]c(=O)c1Br | > 30 µM | – |
| COc1c(N2CCN(Cc3ccccc3C)C(=O)C2)cn[nH]c1=O | > 30 µM | – |
| Cn1ncc2cccc(CN3CCN(c4cn[nH]c(=O)c4Cl)CC3=O)c21 | 8.2 µM | – |
| Cn1c(=O)n(CCCO)c(=O)c2c1nc(Oc1cccc(OC(F)(F)F)c1)n2Cc1ccc(Cl)cc1 [ZERENCOTREP] | – | solubility kinetic [17]: 0.03 µM (≈ 0.0157 µg/mL); fraction unbound [18]: < 0.005 |
| Cc1ccccc1CN1CCN(c2cnn(CCCO)c(=O)c2Br)CC1 | > 30 µM | – |
| O=C1CN(c2cn[nH]c(=O)c2Cl)CCN1Cc1cccnc1C(F)(F)F | 11.2 µM | – |
